# Measurements as given in ChEMBL document CHEMBL1177882, “Novel bisstyryl derivatives of bakuchiol: targeting oral cavity pathogens” (2010).
# Activity calls are given as the source filed them. The rule behind the calls is not given here.
# What was measured:
# Streptococcus sanguinis [1] = assay: Antibacterial activity against Streptococcus sanguinis ATCC 10556 after 48 hrs by broth microdilution method; assay type: functional; settings: ATCC 10556, 48 h
# Streptococcus mutans [2] = assay: Antibacterial activity against Streptococcus mutans ATCC 25175 assessed as 280 nm absorbing material release at 2 time MIC after 60 mins by spectrophotometric analysis; assay type: functional, organism-based
# How it was run: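 S. mutans prepared in 50 mmol/l phosphate pH 7.1 (~1 × 10^9 cfu/ml) was exposed to compound at 2 × MIC for 60 min at 37 °C. Supernatant taken after centrifugation (10,000 g, 10 min) and read at A280. Release is expressed as % of a total-release control made by lysozyme treatment (100 µg/ml, 60 min, 37 °C) plus sonication.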
# Streptococcus sanguinis [3] = assay: Antibacterial activity against Streptococcus sanguinis ATCC 10556 after 24 hrs by broth microdilution method; settings: ATCC 10556, 24 h
# Fusobacterium nucleatum [4] = assay: Antibacterial activity against Fusobacterium nucleatum ATCC 10953 after 48 hrs by broth microdilution method; assay type: functional; settings: ATCC 10953, 48 h
# How it was run: (§1)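 Broth microdilution MIC for obligate anaerobes, run in their growth media (Wilkins–Chalgren for F. nucleatum and P. intermedia; supplemented Todd Hewitt broth for P. gingivalis). Inoculum suspended in Brucella broth, final 5 × 10^6 cfu/ml. Twofold dilutions, final 0.12–128 µg/ml. Incubated anaerobically (90% N2/5% H2/5% CO2) at 37 °C for 48 h; MIC is the lowest concentration without turbidity.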
# Streptococcus mutans [5] = assay: Antibacterial activity against Streptococcus mutans ATCC 25175 assessed as decrease in cell viability at 2 time MIC after 60 mins by serial dilution method relative to control; assay type: functional
# How it was run: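 S. mutans suspension from an 18 h culture (~1 × 10^9 cfu/ml) diluted 1:20 into phosphate buffer containing compound at 2 × MIC. Incubated 60 min at 37 °C, then serially diluted in saline and plated on BHI agar. Colonies counted after 48 h at 37 °C in 5% CO2; viability given as CFU/ml relative to untreated cells.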
# Prevotella intermedia [6] = assay: Antibacterial activity against Prevotella intermedia ATCC 25611 after 48 hrs by broth microdilution method; assay type: functional; settings: ATCC 25611, 48 h; how it was run: as §1
# Porphyromonas gingivalis [7] = assay: Antibacterial activity against Porphyromonas gingivalis ATCC 33277 after 48 hrs by broth microdilution method; assay type: functional; settings: ATCC 33277, 48 h; how it was run: as §1
# Streptococcus mutans [8] = assay: Antibacterial activity against Streptococcus mutans ATCC 25175 assessed as inhibition of biofilm formation after 18 hrs; assay type: functional
# How it was run: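 Single-species S. mutans biofilm grown in flat-bottom polystyrene wells, BHI with 2% sucrose, 6 × 10^7 cfu/ml final, compound twofold 0.12–128 µg/ml, 18 h at 37 °C in 5% CO2. Wells rinsed with PBS pH 7.2, methanol-fixed, stained with 0.1% crystal violet, eluted in 95% ethanol, A595 read. % inhibition relative to untreated control; MBIC50 is the lowest concentration giving ≥50% inhibition.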
# Actinomyces viscosus [9] = assay: Antibacterial activity against Actinomyces viscosus ATCC 15987 after 24 hrs by broth microdilution method; settings: ATCC 15987, 24 h
# Streptococcus mutans [10] = assay: Antibacterial activity against Streptococcus mutans ATCC 25175 after 24 hrs by broth microdilution method; settings: ATCC 25175, 24 h
# Actinomyces viscosus [11] = assay: Antibacterial activity against Actinomyces viscosus ATCC 15987 after 48 hrs by broth microdilution method; assay type: functional; settings: ATCC 15987, 48 h
# Streptococcus mutans [12] = assay: Antibacterial activity against Streptococcus mutans ATCC 25175 after 48 hrs by broth microdilution method; assay type: functional; settings: ATCC 25175, 48 h
# Streptococcus mutans [13] = assay: Antibacterial activity against Streptococcus mutans ATCC 25175 assessed as increase of cell membrane permeability at 2 time MIC after 60 mins propidium iodide staining by flow cytometry; assay type: functional, organism-based
# How it was run: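 Overnight BHI culture of S. mutans washed into 50 mmol/l sodium phosphate pH 7.1 (~1 × 10^9 cfu/ml), diluted 1:20 into buffer with compound at 2 × MIC. Incubated 60 min at room temperature; aliquots diluted in buffer and stained with propidium iodide at 10 µg/ml final on ice. The percentage of PI-stained cells was measured by flow cytometry.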
# Porphyromonas gingivalis [14] = assay: Ratio of compound MIC to bakuchiol MIC for Porphyromonas gingivalis ATCC 33277; assay type: functional
# Streptococcus mutans [15] = assay: Ratio of compound MIC to bakuchiol MIC for Streptococcus mutans ATCC 25175; assay type: functional
# Actinomyces viscosus [16] = assay: Ratio of compound MIC to bakuchiol MIC for Actinomyces viscosus ATCC 15987; assay type: functional
# Fusobacterium nucleatum [17] = assay: Ratio of compound MIC to bakuchiol MIC for sFusobacterium nucleatum ATCC 10953; assay type: functional
# Prevotella intermedia [18] = assay: Ratio of compound MIC to bakuchiol MIC for Prevotella intermedia ATCC 25611; assay type: functional
# Streptococcus sanguinis [19] = assay: Ratio of compound MIC to bakuchiol MIC for Streptococcus sanguinis ATCC 10556; assay type: functional
SMILES,MIC (Streptococcus sanguinis [3]) [µg/mL],MIC (Fusobacterium nucleatum [4]) [µg/mL],MIC (Prevotella intermedia [6]) [µg/mL],MIC (Porphyromonas gingivalis [7]) [µg/mL],MIC (Actinomyces viscosus [9]) [µg/mL],MIC (Streptococcus mutans [10]) [µg/mL],MBC (Streptococcus sanguinis [1]) [µg/mL],Activity (Streptococcus mutans [2]),MBC (Fusobacterium nucleatum [4]) [µg/mL],Activity (Streptococcus mutans [5]),MBC (Prevotella intermedia [6]) [µg/mL],MBC (Porphyromonas gingivalis [7]) [µg/mL],MBIC50 (Streptococcus mutans [8]) [µg/mL],MBC (Actinomyces viscosus [11]) [µg/mL],MBC (Streptococcus mutans [12]) [µg/mL],Activity (Streptococcus mutans [13]),other results
C=C[C@@](C)(/C=C/c1ccc(O)cc1)CCC=C(C)C [BAKUCHIOL],1,32,1,1,1,1,2,Active,64,>80%,2,1,4,2,2,Active,
COc1ccc(/C=C/[C@@](C)(/C=C/c2ccc(O)cc2)CCC=C(C)C)cc1,2,8,2,0.5,2,1,2,Active,8,>80%,4,1,2,2,2,Active,Ratio (Porphyromonas gingivalis [14]): 2; Ratio (Streptococcus mutans [15]): 2; Ratio (Actinomyces viscosus [16]): 2; Ratio (Fusobacterium nucleatum [17]): 0.25; Ratio (Prevotella intermedia [18]): 2; Ratio (Streptococcus sanguinis [19]): 2
COc1ccc(/C=C/[C@@](C)(/C=C/c2ccc(O)cc2)CCC=C(C)C)cc1C=O,16,> 128,16,2,16,16,32,,> 128,,32,2,,32,16,,
CCCOc1ccc(/C=C/[C@@](C)(/C=C/c2ccc(O)cc2)CCC=C(C)C)cc1Cl,16,64,16,4,32,32,32,,128,,32,4,,64,8,,
Oc1cc(Cl)ccc1Oc1ccc(Cl)cc1Cl [TRICLOSAN],4,2,1,2,4,4,4,,2,,1,2,,8,8,,

# Continued, in another order:
MIC (Streptococcus sanguinis [3]) [µg/mL],MIC (Fusobacterium nucleatum [4]) [µg/mL],MIC (Prevotella intermedia [6]) [µg/mL],MIC (Porphyromonas gingivalis [7]) [µg/mL],MIC (Actinomyces viscosus [9]) [µg/mL],MIC (Streptococcus mutans [10]) [µg/mL],SMILES,MBC (Streptococcus sanguinis [1]) [µg/mL],Activity (Streptococcus mutans [2]),MBC (Fusobacterium nucleatum [4]) [µg/mL],Activity (Streptococcus mutans [5]),MBC (Prevotella intermedia [6]) [µg/mL],MBC (Porphyromonas gingivalis [7]) [µg/mL],MBIC50 (Streptococcus mutans [8]) [µg/mL],MBC (Actinomyces viscosus [11]) [µg/mL],MBC (Streptococcus mutans [12]) [µg/mL],Activity (Streptococcus mutans [13]),other results
128,> 128,64,32,128,64,C=C[C@@](C)(/C=C/c1ccc(O)c([N+](=O)[O-])c1)CCC=C(C)C,> 128,,> 128,,128,32,,> 128,128,,
> 128,> 128,> 128,32,> 128,> 128,C=C[C@@](C)(/C=C/c1ccc(OC)cc1)CCC=C(C)C,> 128,Active,> 128,inactive,> 128,32,,> 128,> 128,Active,
0.5,16,0.5,0.25,0.5,0.5,COc1ccc(/C=C/[C@](C)(/C=C/c2ccc(O)cc2)CCC=C(C)C)cc1,1,Active,32,>80%,1,0.5,1,1,1,Active,Ratio (Porphyromonas gingivalis [14]): 2; Ratio (Streptococcus mutans [15]): 2; Ratio (Actinomyces viscosus [16]): 2; Ratio (Fusobacterium nucleatum [17]): 2; Ratio (Prevotella intermedia [18]): 2; Ratio (Streptococcus sanguinis [19]): 2
128,> 128,64,32,64,128,C=C[C@@](C)(/C=C/c1ccc(O)cc1)CCC1OC1(C)C (stereo not given in full),> 128,,> 128,,128,64,,128,> 128,,
